# Results: ChEMBL document CHEMBL2062435, “Synthesis and in vitro antibacterial activity of gemifloxacin derivatives containing a substituted benzyloxime moiety” (2012)
# Key:
# Assay type in all cases: functional
# Staphylococcus aureus [1] = test: Antimicrobial activity against Staphylococcus aureus ATCC […] after 18-24 hrs by two-fold serial dilution method
# In short: (§1)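 Agar-medium twofold serial dilution against Gram-positive and Gram-negative strains; MIC taken as the lowest compound concentration giving complete inhibition of bacterial growth after incubation at 35 °C for 18-24 h.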
# Staphylococcus aureus [2] = test: Antimicrobial activity against extended spectrum beta-lactamases-producing methicillin-resistant Staphylococcus aureus 10-11 after 18-24 hrs by two-fold serial dilution method
# In short: (§2)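 Agar twofold serial dilution MIC against clinical isolates. MIC was taken as the lowest concentration giving complete inhibition of bacterial growth after incubation at 35 °C for 18-24 h.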
# Staphylococcus aureus [3] = test: Antimicrobial activity against extended spectrum beta-lactamases-producing methicillin-resistant Staphylococcus aureus 10-15 after 18-24 hrs by two-fold serial dilution method; in short: as §2
# Staphylococcus aureus [4] = test: Antimicrobial activity against extended spectrum beta-lactamases-producing methicillin-sensitive Staphylococcus aureus 10-13 after 18-24 hrs by two-fold serial dilution method; in short: as §1
# Staphylococcus aureus [5] = test: Antimicrobial activity against extended spectrum beta-lactamases-producing methicillin-sensitive Staphylococcus aureus 10-14 after 18-24 hrs by two-fold serial dilution method; in short: as §1
# [6] = tested on: Staphylococcus epidermidis; test: Antimicrobial activity against extended spectrum beta-lactamases-producing methicillin-resistant Staphylococcus epidermidis 10-10 after 18-24 hrs by two-fold serial dilution method; in short: as §2
# [7] = tested on: Staphylococcus epidermidis; test: Antimicrobial activity against extended spectrum beta-lactamases-producing methicillin-resistant Staphylococcus epidermidis 10-13 after 18-24 hrs by two-fold serial dilution method; in short: as §2
# [8] = tested on: Staphylococcus epidermidis; test: Antimicrobial activity against extended spectrum beta-lactamases-producing methicillin-sensitive Staphylococcus epidermidis 10-11 after 18-24 hrs by two-fold serial dilution method; in short: as §1
# [9] = tested on: Staphylococcus epidermidis; test: Antimicrobial activity against extended spectrum beta-lactamases-producing methicillin-sensitive Staphylococcus epidermidis 10-13 after 18-24 hrs by two-fold serial dilution method; in short: as §1
# [10] = tested on: Staphylococcus epidermidis; test: Antimicrobial activity against extended spectrum beta-lactamases-producing methicillin-sensitive Staphylococcus epidermidis 10-15 after 18-24 hrs by two-fold serial dilution method; in short: as §1
# Enterococcus faecalis [11] = test: Antimicrobial activity against Enterococcus faecalis 10-5 after 18-24 hrs by two-fold serial dilution method; in short: as §1
# Enterococcus faecalis [12] = test: Antimicrobial activity against Enterococcus faecalis 10-6 after 18-24 hrs by two-fold serial dilution method; in short: as §1
# Enterococcus faecalis [13] = test: Antimicrobial activity against Enterococcus faecalis 10-7 after 18-24 hrs by two-fold serial dilution method; in short: as §1
# Enterococcus faecium [14] = test: Antimicrobial activity against Enterococcus faecium 10-5 after 18-24 hrs by two-fold serial dilution method; in short: as §1
# Enterococcus faecium [15] = test: Antimicrobial activity against Enterococcus faecium 10-9 after 18-24 hrs by two-fold serial dilution method; in short: as §1
# Streptococcus pneumoniae [16] = test: Antimicrobial activity against extended spectrum beta-lactamases-producing Streptococcus pneumoniae 10-1 after 18-24 hrs by two-fold serial dilution method; in short: as §1
# Streptococcus pneumoniae [17] = test: Antimicrobial activity against extended spectrum beta-lactamases-producing Streptococcus pneumoniae 10-4 after 18-24 hrs by two-fold serial dilution method; in short: as §1
# Escherichia coli [18] = test: Antimicrobial activity against Escherichia coli ATCC 25922 after 18-24 hrs by two-fold serial dilution method; in short: as §1
# Escherichia coli [19] = test: Antimicrobial activity against Escherichia coli 10-1 after 18-24 hrs by two-fold serial dilution method; in short: as §1
# Escherichia coli [20] = test: Antimicrobial activity against Escherichia coli 10-2 after 18-24 hrs by two-fold serial dilution method; in short: as §1
# Escherichia coli [21] = test: Antimicrobial activity against extended spectrum beta-lactamases-producing Escherichia coli 10-2 after 18-24 hrs by two-fold serial dilution method; in short: as §1
# Escherichia coli [22] = test: Antimicrobial activity against Escherichia coli 10-3 after 18-24 hrs by two-fold serial dilution method; in short: as §1
# Escherichia coli [23] = test: Antimicrobial activity against extended spectrum beta-lactamases-producing Escherichia coli 10-3 after 18-24 hrs by two-fold serial dilution method; in short: as §1
# Escherichia coli [24] = test: Antimicrobial activity against extended spectrum beta-lactamases-producing Escherichia coli 10-4 after 18-24 hrs by two-fold serial dilution method; in short: as §1
# Klebsiella pneumoniae [25] = test: Antimicrobial activity against extended spectrum beta-lactamases-producing Klebsiella pneumoniae 10-1 after 18-24 hrs by two-fold serial dilution method; in short: as §1
# Klebsiella pneumoniae [26] = test: Antimicrobial activity against Klebsiella pneumoniae 10-2 after 18-24 hrs by two-fold serial dilution method; in short: as §1
# Klebsiella pneumoniae [27] = test: Antimicrobial activity against extended spectrum beta-lactamases-producing Klebsiella pneumoniae 10-2 after 18-24 hrs by two-fold serial dilution method; in short: as §1
# Klebsiella pneumoniae [28] = test: Antimicrobial activity against Klebsiella pneumoniae 10-3 after 18-24 hrs by two-fold serial dilution method; in short: as §1
# Klebsiella pneumoniae [29] = test: Antimicrobial activity against extended spectrum beta-lactamases-producing Klebsiella pneumoniae 10-3 after 18-24 hrs by two-fold serial dilution method; in short: as §1
# Klebsiella pneumoniae [30] = test: Antimicrobial activity against Klebsiella pneumoniae 10-4 after 18-24 hrs by two-fold serial dilution method; in short: as §1
# Pseudomonas aeruginosa [31] = test: Antimicrobial activity against Pseudomonas aeruginosa 10-12 after 18-24 hrs by two-fold serial dilution method; in short: as §1
# Pseudomonas aeruginosa [32] = test: Antimicrobial activity against extended spectrum beta-lactamases-producing Pseudomonas aeruginosa 10-5 after 18-24 hrs by two-fold serial dilution method; in short: as §1
# Pseudomonas aeruginosa [33] = test: Antimicrobial activity against extended spectrum beta-lactamases-producing Pseudomonas aeruginosa 10-9 after 18-24 hrs by two-fold serial dilution method; in short: as §1
# Pseudomonas aeruginosa [34] = test: Antimicrobial activity against extended spectrum beta-lactamases-producing Pseudomonas aeruginosa 10-15 after 18-24 hrs by two-fold serial dilution method; in short: as §1
# Pseudomonas aeruginosa [35] = test: Antimicrobial activity against extended spectrum beta-lactamases-producing Pseudomonas aeruginosa 10-18 after 18-24 hrs by two-fold serial dilution method; in short: as §1
# Pseudomonas aeruginosa [36] = test: Antimicrobial activity against extended spectrum beta-lactamases-producing Pseudomonas aeruginosa 10-20 after 18-24 hrs by two-fold serial dilution method; in short: as §1
Compound,MIC (Staphylococcus aureus [1]),MIC (Staphylococcus aureus [2]),MIC (Staphylococcus aureus [3]),MIC (Staphylococcus aureus [4]),MIC (Staphylococcus aureus [5]),MIC [6],MIC [7],MIC [8],MIC [9],MIC [10],MIC (Enterococcus faecalis [11]),MIC (Enterococcus faecalis [12]),MIC (Enterococcus faecalis [13]),MIC (Enterococcus faecium [14]),MIC (Enterococcus faecium [15]),MIC (Streptococcus pneumoniae [16]),MIC (Streptococcus pneumoniae [17]),MIC (Escherichia coli [18]),MIC (Escherichia coli [19]),MIC (Escherichia coli [20]),further results
COc1ccc(CO/N=C2\CN(c3nc4c(cc3F)c(=O)c(C(=O)O)cn4C3CC3)CC2CN)c(OC)c1.CS(=O)(=O)O (racemic),0.06 µg/mL,1 µg/mL,0.25 µg/mL,1 µg/mL,0.06 µg/mL,2 µg/mL,0.5 µg/mL,4 µg/mL,1 µg/mL,4 µg/mL,0.5 µg/mL,4 µg/mL,2 µg/mL,8 µg/mL,8 µg/mL,1 µg/mL,4 µg/mL,0.125 µg/mL,> 128 µg/mL,8 µg/mL,MIC (Escherichia coli [21]): > 128 µg/mL; MIC (Escherichia coli [22]): 16 µg/mL; MIC (Escherichia coli [23]): 32 µg/mL; MIC (Escherichia coli [24]): 0.25 µg/mL; MIC (Klebsiella pneumoniae [25]): > 128 µg/mL; MIC (Klebsiella pneumoniae [26]): > 128 µg/mL; MIC (Klebsiella pneumoniae [27]): > 128 µg/mL; MIC (Klebsiella pneumoniae [28]): 8 µg/mL; MIC (Klebsiella pneumoniae [29]): > 128 µg/mL; MIC (Klebsiella pneumoniae [30]): > 128 µg/mL; MIC (Pseudomonas aeruginosa [31]): 0.06 µg/mL; MIC (Pseudomonas aeruginosa [32]): 4 µg/mL; MIC (Pseudomonas aeruginosa [33]): 8 µg/mL; MIC (Pseudomonas aeruginosa [34]): 8 µg/mL; MIC (Pseudomonas aeruginosa [35]): 16 µg/mL; MIC (Pseudomonas aeruginosa [36]): 0.25 µg/mL
COc1cc(CO/N=C2\CN(c3nc4c(cc3F)c(=O)c(C(=O)O)cn4C3CC3)CC2CN)cc(OC)c1OC.CS(=O)(=O)O (racemic),0.125 µg/mL,2 µg/mL,0.25 µg/mL,1 µg/mL,0.125 µg/mL,2 µg/mL,0.5 µg/mL,8 µg/mL,2 µg/mL,8 µg/mL,1 µg/mL,4 µg/mL,2 µg/mL,8 µg/mL,8 µg/mL,1 µg/mL,8 µg/mL,0.5 µg/mL,128 µg/mL,16 µg/mL,MIC (Escherichia coli [21]): > 128 µg/mL; MIC (Escherichia coli [22]): 16 µg/mL; MIC (Escherichia coli [23]): 16 µg/mL; MIC (Escherichia coli [24]): 8 µg/mL; MIC (Klebsiella pneumoniae [25]): > 128 µg/mL; MIC (Klebsiella pneumoniae [26]): > 128 µg/mL; MIC (Klebsiella pneumoniae [27]): > 128 µg/mL; MIC (Klebsiella pneumoniae [28]): 8 µg/mL; MIC (Klebsiella pneumoniae [29]): > 128 µg/mL; MIC (Klebsiella pneumoniae [30]): > 128 µg/mL; MIC (Pseudomonas aeruginosa [31]): 0.125 µg/mL; MIC (Pseudomonas aeruginosa [32]): 8 µg/mL; MIC (Pseudomonas aeruginosa [33]): 8 µg/mL; MIC (Pseudomonas aeruginosa [34]): 8 µg/mL; MIC (Pseudomonas aeruginosa [35]): 4 µg/mL; MIC (Pseudomonas aeruginosa [36]): 0.5 µg/mL
COc1ccc(CO/N=C2\CN(c3nc4c(cc3F)c(=O)c(C(=O)O)cn4C3CC3)CC2CN)cc1.CS(=O)(=O)O (racemic),0.015 µg/mL,1 µg/mL,0.25 µg/mL,0.015 µg/mL,0.03 µg/mL,0.5 µg/mL,0.5 µg/mL,0.5 µg/mL,0.03 µg/mL,2 µg/mL,0.125 µg/mL,2 µg/mL,1 µg/mL,4 µg/mL,8 µg/mL,0.125 µg/mL,0.125 µg/mL,0.06 µg/mL,32 µg/mL,2 µg/mL,MIC (Escherichia coli [21]): 128 µg/mL; MIC (Escherichia coli [22]): 8 µg/mL; MIC (Escherichia coli [23]): 16 µg/mL; MIC (Escherichia coli [24]): 2 µg/mL; MIC (Klebsiella pneumoniae [25]): 64 µg/mL; MIC (Klebsiella pneumoniae [26]): 128 µg/mL; MIC (Klebsiella pneumoniae [27]): 128 µg/mL; MIC (Klebsiella pneumoniae [28]): 4 µg/mL; MIC (Klebsiella pneumoniae [29]): 128 µg/mL; MIC (Klebsiella pneumoniae [30]): 128 µg/mL; MIC (Pseudomonas aeruginosa [31]): 2 µg/mL; MIC (Pseudomonas aeruginosa [32]): 4 µg/mL; MIC (Pseudomonas aeruginosa [33]): 4 µg/mL; MIC (Pseudomonas aeruginosa [34]): 8 µg/mL; MIC (Pseudomonas aeruginosa [35]): 4 µg/mL; MIC (Pseudomonas aeruginosa [36]): 2 µg/mL
